Measured values: PMC3515069 (Toxicology, 2012)
“Also recorded” adds a separate entry of the source. Like-named read-outs stand apart in the source and are kept apart here.

Tests used:
[1] = system: AhR; settings: ref Medjakovic and Jungbauer, 2008; cited from earlier work
[2] = target: T1, AhR (Homo sapiens, UniProt P35869); test: AhR antagonist luciferase assay; format: cell-based; settings: human HG2L6.1c3 cells, 10 μM with 10 nM TCDD
T1 sequence (P35869 11-848): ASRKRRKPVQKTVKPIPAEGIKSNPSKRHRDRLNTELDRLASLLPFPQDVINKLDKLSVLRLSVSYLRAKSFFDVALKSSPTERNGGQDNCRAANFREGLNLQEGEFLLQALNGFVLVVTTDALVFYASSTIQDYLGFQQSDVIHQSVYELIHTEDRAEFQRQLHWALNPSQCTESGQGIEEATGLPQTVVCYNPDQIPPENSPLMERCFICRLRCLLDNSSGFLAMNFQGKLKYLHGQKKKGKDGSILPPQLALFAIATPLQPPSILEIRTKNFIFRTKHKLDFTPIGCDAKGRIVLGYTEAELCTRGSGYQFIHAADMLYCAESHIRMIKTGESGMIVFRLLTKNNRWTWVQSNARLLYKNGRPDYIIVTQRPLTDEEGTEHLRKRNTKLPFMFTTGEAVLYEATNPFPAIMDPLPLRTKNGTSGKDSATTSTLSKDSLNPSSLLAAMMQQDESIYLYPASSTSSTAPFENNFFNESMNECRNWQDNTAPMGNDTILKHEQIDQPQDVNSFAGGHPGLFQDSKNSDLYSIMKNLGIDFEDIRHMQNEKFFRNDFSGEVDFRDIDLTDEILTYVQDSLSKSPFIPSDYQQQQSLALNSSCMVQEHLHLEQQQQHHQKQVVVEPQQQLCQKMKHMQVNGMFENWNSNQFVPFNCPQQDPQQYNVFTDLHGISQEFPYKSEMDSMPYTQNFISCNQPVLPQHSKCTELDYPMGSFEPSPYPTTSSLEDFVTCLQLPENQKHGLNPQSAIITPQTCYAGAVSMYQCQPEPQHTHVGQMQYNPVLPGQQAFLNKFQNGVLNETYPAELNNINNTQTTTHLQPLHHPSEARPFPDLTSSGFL

[3] = target: AhR (Mus musculus, UniProt P30561); test: AhR agonist luciferase induction, mouse H1L6.1c2 cells; format: cell-based; settings: 10 μM; for AhR-dependent luciferase induction, normalised to maximal TCDD response: 24 hours, 1 nM TCDD = 100%; for AhR agonist activity (in words): luciferase
In short: (§1)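 Mouse H1L6.1c2 (from Hepa1c1c7) and human HG2L6.1c3 (from HepG2) hepatoma lines stably carry firefly luciferase under four DREs upstream of the MMTV promoter. Cells were exposed for 24 h at 37°C to test compound (10 mM DMSO stock) in 0.1% DMSO, TCDD (mouse 1 nM, human 10 nM) or vehicle. Cells were PBS-washed and lysed, and luminescence was read. DMSO background was subtracted and values normalised to TCDD = 100%. S.D., n = 3.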

[4] = target: T2, AhR (Rattus norvegicus, UniProt P41738); format: cell-based; settings: rat H4IIE cells; for antagonistic effect (in words): 10 μM Chr-13 or 1 μM Chr-19 with TCDD, qRT-PCR
T2 sequence (P41738 10-853): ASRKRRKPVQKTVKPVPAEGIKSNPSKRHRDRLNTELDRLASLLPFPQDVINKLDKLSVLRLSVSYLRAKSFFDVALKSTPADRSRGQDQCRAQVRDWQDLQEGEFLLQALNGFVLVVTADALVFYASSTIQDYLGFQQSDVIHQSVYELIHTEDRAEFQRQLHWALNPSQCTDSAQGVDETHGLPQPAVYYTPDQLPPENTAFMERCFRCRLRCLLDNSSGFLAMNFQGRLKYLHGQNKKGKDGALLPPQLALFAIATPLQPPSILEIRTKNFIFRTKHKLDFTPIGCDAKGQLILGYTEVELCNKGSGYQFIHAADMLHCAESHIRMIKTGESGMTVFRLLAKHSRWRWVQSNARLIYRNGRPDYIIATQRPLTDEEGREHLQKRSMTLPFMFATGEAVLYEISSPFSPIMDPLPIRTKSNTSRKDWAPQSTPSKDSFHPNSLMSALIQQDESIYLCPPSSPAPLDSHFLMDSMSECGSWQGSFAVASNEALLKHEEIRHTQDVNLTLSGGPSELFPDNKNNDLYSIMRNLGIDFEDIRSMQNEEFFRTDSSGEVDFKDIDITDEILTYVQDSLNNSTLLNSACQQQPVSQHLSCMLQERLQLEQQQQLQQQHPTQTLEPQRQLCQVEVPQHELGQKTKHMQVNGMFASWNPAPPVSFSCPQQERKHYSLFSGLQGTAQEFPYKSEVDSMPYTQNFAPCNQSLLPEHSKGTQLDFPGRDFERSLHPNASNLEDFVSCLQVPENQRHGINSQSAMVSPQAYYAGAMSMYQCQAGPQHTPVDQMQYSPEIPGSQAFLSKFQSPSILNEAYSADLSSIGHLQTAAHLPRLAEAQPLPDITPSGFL

[5] = target: T1, AhR; format: cell-based; settings: human MCF-7 cells; for antagonistic effect (in words): 100 μM Chr-13 or 10 μM Chr-19 with TCDD
[6] = target: T2, AhR; test: CYP1A1 mRNA induction by qRT-PCR, rat H4IIE cells; settings: for concentration inducing ~20% of the maximal response of 10 nM TCDD: rat H4IIE cells, CYP1A1 mRNA
[7] = target: T1, AhR; test: CYP1A1 mRNA induction by qRT-PCR, human MCF-7 cells; settings: for concentration inducing ~20% of the maximal response of 10 nM TCDD: concentrations up to 100 μM
[8] = target: T1, AhR; test: AhR agonist luciferase induction, human HG2L6.1c3 cells; format: cell-based; settings: 10 μM
In short: as §1

[9] = target: T2, AhR
[10] = target: T1, AhR
[11] = target: T1, AhR; settings: human cells; ref Van der Heiden et al., 2007; cited from earlier work
[12] = target: T2, AhR; settings: rat H4IIE cells; ref Van der Heiden et al., 2007; cited from earlier work
[13] = system: AhR; settings: ref Ciolino and Yeh, 1999; cited from earlier work
[14] = target: T1, AhR; settings: MCF-7 cells, EROD analysis; ref Ciolino et al. (1999); cited from earlier work

Chain of AhR (Mus musculus, UniProt P30561) (P30561 10-805 limits assumed): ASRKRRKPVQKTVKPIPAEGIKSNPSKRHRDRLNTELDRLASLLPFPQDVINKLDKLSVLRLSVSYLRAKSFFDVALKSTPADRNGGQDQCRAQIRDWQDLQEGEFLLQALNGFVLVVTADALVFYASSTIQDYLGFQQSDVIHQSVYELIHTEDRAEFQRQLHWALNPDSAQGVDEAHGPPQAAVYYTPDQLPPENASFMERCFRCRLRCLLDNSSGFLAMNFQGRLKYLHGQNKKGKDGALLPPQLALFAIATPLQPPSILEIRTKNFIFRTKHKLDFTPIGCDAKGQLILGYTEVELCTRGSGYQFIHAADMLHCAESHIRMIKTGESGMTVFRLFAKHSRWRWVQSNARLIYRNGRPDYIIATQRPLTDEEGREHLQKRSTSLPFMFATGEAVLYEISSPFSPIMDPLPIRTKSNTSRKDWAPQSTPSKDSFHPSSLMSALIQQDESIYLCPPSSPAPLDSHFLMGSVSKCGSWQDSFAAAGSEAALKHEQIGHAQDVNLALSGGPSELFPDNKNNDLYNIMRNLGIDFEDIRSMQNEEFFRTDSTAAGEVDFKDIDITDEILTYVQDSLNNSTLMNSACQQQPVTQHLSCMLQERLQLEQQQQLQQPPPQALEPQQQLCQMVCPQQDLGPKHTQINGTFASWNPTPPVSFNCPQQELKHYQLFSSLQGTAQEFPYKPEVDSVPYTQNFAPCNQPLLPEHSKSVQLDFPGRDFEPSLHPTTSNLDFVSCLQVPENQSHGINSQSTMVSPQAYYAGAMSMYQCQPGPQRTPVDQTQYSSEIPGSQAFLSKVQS
Chain of AhR (Mus musculus, UniProt P30561) (P11499 whole entry partner): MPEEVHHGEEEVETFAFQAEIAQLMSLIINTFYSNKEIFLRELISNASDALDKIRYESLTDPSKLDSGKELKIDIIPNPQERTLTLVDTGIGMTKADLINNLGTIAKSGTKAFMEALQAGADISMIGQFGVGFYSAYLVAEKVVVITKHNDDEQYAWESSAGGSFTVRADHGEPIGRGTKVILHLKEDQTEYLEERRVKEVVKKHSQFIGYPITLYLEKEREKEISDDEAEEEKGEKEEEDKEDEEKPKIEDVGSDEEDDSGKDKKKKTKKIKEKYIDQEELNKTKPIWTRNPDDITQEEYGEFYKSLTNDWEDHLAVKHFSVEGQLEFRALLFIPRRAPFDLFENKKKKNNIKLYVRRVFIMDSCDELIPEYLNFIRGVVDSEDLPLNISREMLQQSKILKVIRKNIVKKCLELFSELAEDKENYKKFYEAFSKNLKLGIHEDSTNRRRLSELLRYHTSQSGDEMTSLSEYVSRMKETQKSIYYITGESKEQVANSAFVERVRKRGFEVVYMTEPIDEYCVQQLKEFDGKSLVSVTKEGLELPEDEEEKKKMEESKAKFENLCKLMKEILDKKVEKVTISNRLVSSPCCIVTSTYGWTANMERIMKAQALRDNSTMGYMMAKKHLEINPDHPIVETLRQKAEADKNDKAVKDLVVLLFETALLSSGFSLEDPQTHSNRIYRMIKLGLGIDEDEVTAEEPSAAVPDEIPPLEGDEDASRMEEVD
Chain of AhR (Mus musculus, UniProt P30561) (O08915 whole entry partner): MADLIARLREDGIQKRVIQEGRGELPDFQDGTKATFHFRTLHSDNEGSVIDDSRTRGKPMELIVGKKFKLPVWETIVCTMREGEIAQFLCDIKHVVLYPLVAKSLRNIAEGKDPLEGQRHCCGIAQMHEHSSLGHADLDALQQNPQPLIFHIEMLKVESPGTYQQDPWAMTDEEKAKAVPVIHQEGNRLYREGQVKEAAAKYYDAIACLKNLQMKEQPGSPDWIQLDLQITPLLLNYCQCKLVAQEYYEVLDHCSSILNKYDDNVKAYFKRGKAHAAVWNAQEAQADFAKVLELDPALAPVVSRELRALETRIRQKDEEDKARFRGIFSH

COc1ccc(-c2coc3cc(O)cc(O)c3c2=O)cc1 [Biochanin A]
less potent than TCDD [1]: 100 fold

Nc1oc2ccccc2c(=O)c1-c1ccc(Cl)cc1 [Chr-4]
AhR antagonist activity (in words) [2]: antagonised

COc1ccc2c(=O)c(-c3ccc(Cl)cc3)c(N)oc2c1 [Chr-13, 2-amino-3-(4′-chlorophenyl)-7-methoxychromen-4-one]
AhR-dependent luciferase induction, normalised to maximal TCDD response [3]: 50% | AhR-dependent luciferase induction, normalised to maximal TCDD response ([3]; listed as Chr 13): greater than 30% | AhR agonist activity (in words) [3]: strong agonist | AhR antagonist activity (in words) [2]: antagonised; also recorded: strong antagonist | background induction, % of the maximal induction ([4]; 10 μM Chr-13 added to TCDD C/R curve): ~ 25% | antagonistic effect (in words) [4]: no antagonistic effects | reduction of the potency of TCDD ([5]; 100 μM Chr-13): 5 fold | antagonistic effect (in words) ([5]; qRT-PCR): weak antagonist | EC50 [6]: 41.5 µM | concentration inducing ~20% of the maximal response of 10 nM TCDD [6]: 10 µM | EC50 (95% Confidence interval) ([7]; human MCF-7 cells, CYP1A1 mRNA, 4 hours, assuming maximal response is reached): could not be obtained; also recorded: No agonistic effect | concentration inducing ~20% of the maximal response of 10 nM TCDD ([7]; human MCF-7 cells, CYP1A1 mRNA): no response was detected

COc1ccc(-c2cc3cc(Cl)ccc3oc2=O)cc1 [Chr-19, 6-Chloro-3-(4′-methoxy)phenylcoumarin]
AhR agonist activity (in words) [3]: weak agonist | AhR agonist activity (in words) [8]: induced significant levels; also recorded: weak agonist | AhR antagonist activity (in words) [2]: antagonised; also recorded: antagonist | antagonistic effect (in words) [4]: no shift of the TCDD curve to the right | reduction of the potency of TCDD ([5]; 10 μM Chr-19): 3 fold | antagonistic effect (in words) ([5]; qRT-PCR): weak antagonist | reduction of the response to 10 nM TCDD ([5]; qRT-PCR, 10 μM): 10% | EC50 [9]: 7.7 µM | more potent in rat H4IIE than in human MCF-7 cells [9]: approximately 20 fold | EC50 [10]: 140 µM | concentration inducing ~20% of the maximal response of 10 nM TCDD [6]: 1 µM | concentration inducing ~20% of the maximal response of 10 nM TCDD ([7]; human MCF-7 cells, CYP1A1 mRNA): 10 µM

Clc1cc2c(cc1Cl)Oc1cc(Cl)c(Cl)cc1O2 [TCDD, 2,3,7,8-tetrachlorodibenzo-p-dioxin, reference compound]
EC50 [6]: 0.000113 µM | EC50 [7]: 0.000661 µM | potency lower in human MCF-7 than in rat H4IIE cells ([7]; ratio of CYP1A1 mRNA EC50s, p<0.0001): 6 fold

O=c1cc(-c2ccccc2)oc2cc(O)cc(O)c12 [chrysin]
AhR activity (in words) [11]: partial agonist | AhR antagonistic effect (in words) [12]: no antagonistic effects

O=c1c(O)c(-c2ccccc2)oc2cc(O)cc(O)c12 [galangin]
AhR activity (in words) [13]: AhR antagonist

O=c1c(O)c(-c2ccc(O)cc2)oc2cc(O)cc(O)c12 [kaempferol]
AhR activity (in words) [14]: antagonist

O=c1c(O)c(-c2ccc(O)c(O)c2)oc2cc(O)cc(O)c12 [quercetin, Quercetin]
AhR activity (in words) [14]: AhR agonist
